{"source": "ChEMBL document CHEMBL1136045", "about": "“Synthesis, in vitro receptor binding, and in vivo evaluation of fluorescein and carbocyanine peptide-based optical contrast agents” (J Med Chem, 2002)", "target": "Somatostatin receptor", "experiment": "In vitro binding affinity of [111In]DTPA-[Y3]-octreotate to somatostatin receptor in the rat pancreatic tumor cell line, […]", "summary_of_the_method": "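Competition binding on CA20948 rat pancreatic cell membranes with the tracer [111In]-DTPA-[Y3]-octreotate and increasing concentrations of unlabeled competitor. Incubation 90 min at room temperature, then filtration and buffer washes. Filter-bound radioactivity was gamma-counted, and IC50 came from a four-parameter curve fit. Specific activity of the radiolabeled peptide was >1400 Ci/mmol.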"}
{"smiles": "C[C@@H](O)[C@H](NC(=O)[C@H]1CSSC[C@H](NC(=O)[C@@H](Cc2ccccc2)NC(=O)CNC(=O)[C@H](CO)NC(=O)CNC(=S)Nc2ccc3c(c2)C(=O)OC32c3ccc(O)cc3Oc3cc(O)ccc32)C(=O)N[C@@H](Cc2ccc(O)cc2)C(=O)N[C@H](Cc2c[nH]c3ccccc23)C(=O)N[C@@H](CCCCN)C(=O)N[C@H]([C@@H](C)O)C(=O)N1)C(=O)O", "values": [{"measurement": "IC50", "value": 0.2852, "unit": "µM"}]}
{"smiles": "C[C@@H](O)[C@H](NC(=O)[C@H]1CSSC[C@H](NC(=O)[C@H](N)Cc2ccccc2)C(=O)N[C@@H](Cc2ccc(O)cc2)C(=O)N[C@H](Cc2c[nH]c3ccccc23)C(=O)N[C@@H](CCCCN)C(=O)N[C@H]([C@@H](C)O)C(=O)N1)C(=O)O", "values": [{"measurement": "IC50", "value": 0.0006, "unit": "µM"}]}
{"smiles": "C[C@@H](O)[C@@H](CO)NC(=O)[C@H]1CSSC[C@H](NC(=O)[C@H](N)Cc2ccccc2)C(=O)N[C@@H](Cc2ccc(O)cc2)C(=O)N[C@H](Cc2c[nH]c3ccccc23)C(=O)N[C@@H](CCCCN)C(=O)N[C@H]([C@@H](C)O)C(=O)N1", "values": [{"measurement": "IC50", "value": 0.0004, "unit": "µM"}]}
{"smiles": "C[C@@H](O)[C@H](NC(=O)[C@H]1CSSC[C@H](NC(=O)[C@@H](Cc2ccccc2)/N=C(/S)Nc2ccc3c(c2)C(=O)OC32c3ccc(O)cc3Oc3cc(O)ccc32)C(=O)N[C@@H](Cc2ccc(O)cc2)C(=O)N[C@H](Cc2c[nH]c3ccccc23)C(=O)N[C@@H](CCCCN)C(=O)N[C@H]([C@@H](C)O)C(=O)N1)C(=O)O", "values": [{"measurement": "IC50", "value": 0.0099, "unit": "µM"}]}
{"smiles": "C[C@@H](O)[C@H](NC(=O)[C@H]1CSSC[C@H](NC(=O)[C@@H](Cc2ccccc2)NC(=O)C(CCCC/N=C(\\S)Nc2ccc3c(c2)C(=O)OC32c3ccc(O)cc3Oc3cc(O)ccc32)NC(=O)CN(CCN(CCN(CC(=O)O)CC(=O)O)CC(=O)O)CC(=O)O)C(=O)N[C@@H](Cc2ccc(O)cc2)C(=O)N[C@H](Cc2c[nH]c3ccccc23)C(=O)N[C@@H](CCCCN)C(=O)N[C@H]([C@@H](C)O)C(=O)N1)C(=O)O", "note": "(stereo partly specified)", "values": [{"measurement": "IC50", "value": 0.0103, "unit": "µM"}]}
{"smiles": "C[C@@H](O)[C@H](NC(=O)[C@H]1CSSC[C@H](NC(=O)[C@@H](Cc2ccccc2)NC(=O)C(CCCCNC(=O)CN(CCN(CCN(CC(=O)O)CC(=O)O)CC(=O)O)CC(=O)O)/N=C(\\S)Nc2ccc3c(c2)C(=O)OC32c3ccc(O)cc3Oc3cc(O)ccc32)C(=O)N[C@@H](Cc2ccc(O)cc2)C(=O)N[C@H](Cc2c[nH]c3ccccc23)C(=O)N[C@@H](CCCCN)C(=O)N[C@H]([C@@H](C)O)C(=O)N1)C(=O)O", "note": "(stereo partly specified)", "values": [{"measurement": "IC50", "value": 0.0713, "unit": "µM"}]}
{"smiles": "C[C@@H](O)[C@H](NC(=O)[C@H]1CSSC[C@H](NC(=O)[C@@H](Cc2ccccc2)NC(=O)CC/N=C(\\S)Nc2ccc3c(c2)C(=O)OC32c3ccc(O)cc3Oc3cc(O)ccc32)C(=O)N[C@@H](Cc2ccc(O)cc2)C(=O)N[C@H](Cc2c[nH]c3ccccc23)C(=O)N[C@@H](CCCCN)C(=O)N[C@H]([C@@H](C)O)C(=O)N1)C(=O)O", "values": [{"measurement": "IC50", "value": "> 1", "unit": "µM"}]}
{"smiles": "C[C@@H](O)[C@H](NC(=O)[C@H]1CSSC[C@H](NC(=O)[C@@H](Cc2ccccc2)NC(=O)CN(CCN(CCN(CC(=O)O)CC(=O)O)CC(=O)O)CC(=O)O)C(=O)N[C@@H](Cc2ccc(O)cc2)C(=O)N[C@H](Cc2c[nH]c3ccccc23)C(=O)N[C@@H](CCCCN)C(=O)N[C@H]([C@@H](C)O)C(=O)N1)C(=O)O", "values": [{"measurement": "IC50", "value": 0.0019, "unit": "µM"}]}
{"smiles": "C[C@@H](O)[C@H](NC(=O)[C@H]1CSSC[C@H](NC(=O)[C@@H](Cc2ccccc2)NC(=O)C(CCCCN)/N=C(\\S)Nc2ccc3c(c2)C(=O)OC32c3ccc(O)cc3Oc3cc(O)ccc32)C(=O)N[C@@H](Cc2ccc(O)cc2)C(=O)N[C@H](Cc2c[nH]c3ccccc23)C(=O)N[C@@H](CCCCN)C(=O)N[C@H]([C@@H](C)O)C(=O)N1)C(=O)O", "note": "(stereo partly specified)", "values": [{"measurement": "IC50", "value": 0.0064, "unit": "µM"}]}
{"smiles": "C[C@@H](O)[C@H](NC(=O)[C@H]1CSSC[C@H](NC(=O)[C@@H](Cc2ccccc2)NC(=O)C(N)CCCC/N=C(\\S)Nc2ccc3c(c2)C(=O)OC32c3ccc(O)cc3Oc3cc(O)ccc32)C(=O)N[C@@H](Cc2ccc(O)cc2)C(=O)N[C@H](Cc2c[nH]c3ccccc23)C(=O)N[C@@H](CCCCN)C(=O)N[C@H]([C@@H](C)O)C(=O)N1)C(=O)O", "note": "(stereo partly specified)", "values": [{"measurement": "IC50", "value": 0.1878, "unit": "µM"}]}
{"smiles": "C[C@@H](O)[C@H](NC(=O)[C@H]1CSSC[C@H](NC(=O)[C@@H](Cc2ccccc2)NC(=O)C(CCCC/N=C(/S)Nc2ccc3c(c2)C(=O)OC32c3ccc(O)cc3Oc3cc(O)ccc32)NC(=O)CN2CCN(CC(=O)O)CCN(CC(=O)O)CCN(CC(=O)O)CC2)C(=O)N[C@@H](Cc2ccc(O)cc2)C(=O)N[C@H](Cc2c[nH]c3ccccc23)C(=O)N[C@@H](CCCCN)C(=O)N[C@H]([C@@H](C)O)C(=O)N1)C(=O)O", "note": "(stereo partly specified)", "values": [{"measurement": "IC50", "value": 0.0103, "unit": "µM"}]}
